What was measured:
[1] = Rate of reduction by human BE cell extract; assay type: functional
How it was run: (§1)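 Extract from 2 × 10⁷ BE cells in 2 mL PBS, sonicated and centrifuged to remove debris. Quinone at 100 µM in PBS with acetylated cytochrome c (100 µM) and NADPH (200 µM). Reduction was followed through cytochrome c reduction.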

HT-29 = experiment: In vitro cytotoxicity against HT-29 cell line; assay type: functional, Homo sapiens
How it was run: (§2)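 Continuous-exposure MTT assay at 600 cells/well. HT29 (colon) and H460 (large-cell lung) express high DTD; H596 (lung) and BE (colon) lack detectable DTD activity. Absorbance was read at 540 and 640 nm after 5 days, and growth inhibition was plotted against concentration. Triplicates at each concentration, on at least two occasions.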

Nucleic Acid [2] = experiment: Ability to produce interstrand cross-links in the plasmid DNA at 10 uM concentration; assay type: functional
How it was run: (§3)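 Stocks were 10 mM in DMSO. DNA was ethanol-precipitated, denatured in 30% DMSO at 90 °C for 2 min and run on 0.8% agarose gels at 40 V for 16 h. Cross-linked versus single-stranded DNA was read by autoradiography.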

BE [3] = experiment: In vitro cytotoxicity against BE cell line; assay type: functional, Homo sapiens; how it was run: as §2
Nucleic Acid [4] = experiment: Ability to produce interstrand cross-links in the plasmid DNA at 100 uM concentration; assay type: functional; how it was run: as §3
NCI-H460 = experiment: In vitro cytotoxicity against H460 cell line; assay type: functional, Homo sapiens; how it was run: as §2
[5] = target: NAD(P)H dehydrogenase [quinone] 1 (Homo sapiens) (UniProt P15559); experiment: Rate of reduction by human recombinant DTD; assay type: functional
Sequence of NAD(P)H dehydrogenase [quinone] 1 (Homo sapiens) (P15559 whole entry): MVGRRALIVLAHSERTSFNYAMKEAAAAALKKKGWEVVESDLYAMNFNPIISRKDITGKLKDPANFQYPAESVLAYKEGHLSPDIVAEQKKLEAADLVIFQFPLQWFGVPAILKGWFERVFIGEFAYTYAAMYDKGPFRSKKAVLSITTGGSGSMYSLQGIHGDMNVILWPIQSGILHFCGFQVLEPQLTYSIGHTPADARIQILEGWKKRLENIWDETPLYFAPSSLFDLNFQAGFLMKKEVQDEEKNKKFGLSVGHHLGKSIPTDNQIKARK
How it was run: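 Human recombinant DTD (specific activity 653 µmol/min/mg protein) with quinone at 50 µM in 50 mM Tris-HCl, pH 7.4. Reduction was followed through the coupled reduction of 70 µM cytochrome c.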

NCI-H596 = experiment: In vitro cytotoxicity against H596 cell line; assay type: functional, Homo sapiens; how it was run: as §2
BE [6] = experiment: Rate of reduction by human BE cell extract; Not Detected; assay type: functional, cell-based; how it was run: as §1

Structure (SMILES)	Rate of reduction [1]	Cytotoxicity (HT-29)	Activity (Nucleic Acid [2])	Cytotoxicity (BE [3])	Activity (Nucleic Acid [4])	Cytotoxicity (NCI-H460)	Rate of reduction [5]	Cytotoxicity (NCI-H596)	Rate of reduction (BE [6])
CC1=C(N2CC2)C(=O)C(C(C)C)=C(N2CC2)C1=O	1.1 nM/min/mg	33 nM	28.1%	1300 nM	87.8%	3.6 nM	2.7 µM/min/mg	1230 nM	
CCC1=C(N2CC2)C(=O)C(CC)=C(N2CC2)C1=O	2.3 nM/min/mg	21.8 nM	60.9%	290 nM	100%	4.1 nM	3 µM/min/mg	1160 nM	
O=C1C=C(N2CC2)C(=O)C=C1N1CC1	25.3 nM/min/mg	5.1 nM	100%	10.2 nM	100%	4.6 nM	35.6 µM/min/mg	12.9 nM	
CCCC1=C(N2CC2)C(=O)C(CCC)=C(N2CC2)C1=O	1.7 nM/min/mg	58.2 nM	16.4%	590 nM	95.6%	20.1 nM	1 µM/min/mg	1290 nM	
CC(C)C1=C(N2CC2)C(=O)C(C(C)C)=C(N2CC2)C1=O		2740 nM	0%	3130 nM	0%	170 nM	0.22 µM/min/mg	2620 nM	Not detected
CCC1=C(N2CC2)C(=O)C(C)=C(N2CC2)C1=O	4 nM/min/mg	3.9 nM	69%	84 nM	100%	1.6 nM	12.5 µM/min/mg	98.5 nM	
CC1=C(N2CC2)C(=O)C(C)=C(N2CC2)C1=O	9.2 nM/min/mg	3.4 nM	79.8%	25.9 nM	100%	0.77 nM	21 µM/min/mg	48.8 nM	
CCCC1=C(N2CC2)C(=O)C(C)=C(N2CC2)C1=O	3.4 nM/min/mg	5.5 nM	58.4%	67 nM	100%	3.3 nM	7.9 µM/min/mg	228 nM	

Source: ChEMBL document CHEMBL1132246, “Cross-linking and sequence-specific alkylation of DNA by aziridinylquinones. 3. Effects of alkyl substituents” (1999)
